Assays:
Rattus norvegicus [1] = experiment: Distribution of radioactivity in rat testis 60 min after intravenous administration of iodine labeled compound; format: ADME, organism-based; conditions: in vivo, 1 h
Procedure, shortened: (§1)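 Tail-vein injection of [123I]ZIENT (10 μCi in 0.2 mL 10% EtOH/0.9% NaCl, then 0.4 mL saline flush) into ketamine-anaesthetised male Sprague–Dawley rats (225–300 g). Animals were killed by cardiac excision at set times. Organs were excised, rinsed, blotted, weighed and gamma-counted. % dose/g was calculated against diluted aliquots of injectate. Mean ± SE, n=4–5.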

Rattus norvegicus [2] = experiment: Distribution of radioactivity in rat brain region cerebellum 60 min after intravenous administration of iodine labeled compound in presence of fluvoxamine blocker in study 1; format: ADME, organism-based; conditions: in vivo, 1 h
Procedure, shortened: (§2)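 Male Sprague–Dawley rats (250–300 g), ketamine-anesthetized. Blocker (2 mg/kg) or none was given iv 15 min before tail-vein radioligand (10 µCi in 0.2 mL 10% EtOH/saline). Rats were killed at 60 min with im pentobarbital. Brain regions were dissected, weighed and gamma-counted. % dose/g was taken from decay-corrected, background-subtracted counts versus the injected dose.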

Rattus norvegicus [3] = experiment: Distribution of radioactivity in rat heart 5 min after intravenous administration of iodine labeled compound; format: ADME, organism-based; conditions: in vivo; procedure, shortened: as §1
Rattus norvegicus [4] = experiment: Ratio of distribution of radioactivity in rat brain region prefrontal cortex and cerebellum 60 min after intravenous administration of iodine labeled compound in absence of blocker in study 2; format: ADME, organism-based; conditions: in vivo, 1 h
Rattus norvegicus [5] = experiment: Distribution of radioactivity in rat brain striatum 120 min after intravenous administration of iodine labeled compound; format: ADME, organism-based; conditions: in vivo, 2 h
Procedure, shortened: (§3)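 Male Sprague–Dawley rats (225–300 g) under ketamine anaesthesia were given [123I]ZIENT (10 μCi) in 0.2 mL 10% EtOH/0.9% NaCl into the tail vein, with a saline flush. Hypothalamus, prefrontal cortex, striatum, pons and cerebellum were dissected and gamma-counted. % injected dose/g came from decay-corrected counts against the diluted injected dose, and region/cerebellum ratios were taken from these. Mean ± SE, n=4–5.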

Rattus norvegicus [6] = experiment: Ratio of distribution of radioactivity in rat brain prefrontal cortex and cerebellum 120 min after intravenous administration of iodine labeled compound; format: ADME, organism-based; conditions: in vivo, 2 h; procedure, shortened: as §3
Rattus norvegicus [7] = experiment: Distribution of radioactivity in rat brain region pons 60 min after intravenous administration of iodine labeled compound in presence of reboxetine blocker in study 2; format: ADME, organism-based; conditions: in vivo, 1 h; procedure, shortened: as §2
Rattus norvegicus [8] = experiment: Distribution of radioactivity in rat brain striatum 30 min after intravenous administration of iodine labeled compound; format: ADME, organism-based; conditions: in vivo, 0.5 h; procedure, shortened: as §3
Rattus norvegicus [9] = experiment: Distribution of radioactivity in rat muscle tissue 60 min after intravenous administration of iodine labeled compound; format: ADME, organism-based; conditions: in vivo, 1 h; procedure, shortened: as §1
Rattus norvegicus [10] = experiment: Distribution of radioactivity in rat brain prefrontal cortex 60 min after intravenous administration of iodine labeled compound; format: ADME, organism-based; conditions: in vivo, 1 h
Procedure, shortened: (§4)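 Male Sprague–Dawley rats (225–300 g) under ketamine received 10 µCi radioligand iv (tail vein) in 10% EtOH/saline. Hypothalamus, prefrontal cortex, striatum, pons and cerebellum were dissected, weighed and gamma-counted. % injected dose/g was taken from decay-corrected counts versus diluted dose. Mean ± SE and range, n=5 (5, 30 min) or 4 (60, 120 min).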

Rattus norvegicus [11] = experiment: Distribution of radioactivity in rat blood 120 min after intravenous administration of iodine labeled compound; format: ADME, organism-based; conditions: in vivo, 2 h
Procedure, shortened: (§5)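 Male Sprague–Dawley rats (225–300 g) under ketamine received 10 µCi radioligand in 0.2 mL 10% EtOH/0.9% NaCl via tail vein, then a saline flush. Killed by cardiac excision at set times. Organs were excised, weighed and gamma-counted. % dose/g was taken against diluted injectate. Mean ± SE and range, n=4 (5 min) or 5 (30–120 min).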

Rattus norvegicus [12] = experiment: Distribution of radioactivity in rat brain region frontal cortex 60 min after intravenous administration of iodine labeled compound in absence of blocker in study 2; format: ADME, organism-based; conditions: in vivo, 1 h; procedure, shortened: as §2
Rattus norvegicus [13] = experiment: Distribution of radioactivity in rat liver 60 min after intravenous administration of iodine labeled compound; format: ADME, organism-based; conditions: in vivo, 1 h; procedure, shortened: as §1
Rattus norvegicus [14] = experiment: Distribution of radioactivity in rat spleen 5 min after intravenous administration of iodine labeled compound; format: ADME, organism-based; conditions: in vivo; procedure, shortened: as §1
Rattus norvegicus [15] = experiment: Ratio of distribution of radioactivity in rat brain region hypothalamus and cerebellum 60 min after intravenous administration of iodine labeled compound in presence of fluvoxamine blocker in study 1; format: ADME, organism-based; conditions: in vivo, 1 h
Rattus norvegicus [16] = experiment: Distribution of radioactivity in rat thyroid 5 min after intravenous administration of iodine labeled compound; format: ADME, organism-based, Thyroid gland; conditions: in vivo; procedure, shortened: as §1
Rattus norvegicus [17] = experiment: Distribution of radioactivity in rat brain striatum 5 min after intravenous administration of iodine labeled compound; format: ADME, organism-based; conditions: in vivo; procedure, shortened: as §3
Rattus norvegicus [18] = experiment: Ratio of distribution of radioactivity in rat brain hypothalamus and cerebellum 60 min after intravenous administration of iodine labeled compound; format: ADME, organism-based; conditions: in vivo, 1 h; procedure, shortened: as §3
Rattus norvegicus [19] = experiment: Distribution of radioactivity in rat brain pons 30 min after intravenous administration of iodine labeled compound; format: ADME, organism-based; conditions: in vivo, 0.5 h; procedure, shortened: as §4
Rattus norvegicus [20] = experiment: Distribution of radioactivity in rat spleen 120 min after intravenous administration of iodine labeled compound; format: ADME, organism-based; conditions: in vivo, 2 h; procedure, shortened: as §1
Rattus norvegicus [21] = experiment: Distribution of radioactivity in rat brain region hypothalamus 60 min after intravenous administration of iodine labeled compound in absence of blocker in study 2; format: ADME, organism-based; conditions: in vivo, 1 h; procedure, shortened: as §2
Rattus norvegicus [22] = experiment: Ratio of distribution of radioactivity in rat brain region pons and cerebellum 60 min after intravenous administration of iodine labeled compound in presence of fluvoxamine blocker in study 1; format: ADME, organism-based; conditions: in vivo, 1 h
Rattus norvegicus [23] = experiment: Ratio of distribution of radioactivity in rat brain region pons and cerebellum 60 min after intravenous administration of iodine labeled compound in absence of blocker in study 2; format: ADME, organism-based; conditions: in vivo, 1 h
Rattus norvegicus [24] = experiment: Ratio of distribution of radioactivity in rat brain striatum and cerebellum 120 min after intravenous administration of iodine labeled compound; format: ADME, organism-based; conditions: in vivo, 2 h
Procedure, shortened: (§6)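 Male Sprague–Dawley rats (225–300 g), ketamine anesthesia, injected via tail vein with [123I]ZIENT (10 μCi in 0.2 mL 10% EtOH/0.9% NaCl, 0.4 mL saline flush). Killed at 5, 30, 60 or 120 min. Striatum and cerebellum dissected, weighed, γ-counted. Decay-corrected %injected dose/g taken against diluted injectate. Ratio is striatum over cerebellum. Four or five rats per time point, mean ± standard error.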

Rattus norvegicus [25] = experiment: Distribution of radioactivity in rat muscle tissue 30 min after intravenous administration of iodine labeled compound; format: ADME, organism-based; conditions: in vivo, 0.5 h; procedure, shortened: as §1
Rattus norvegicus [26] = experiment: Ratio of distribution of radioactivity in rat brain striatum and cerebellum 5 min after intravenous administration of iodine labeled compound; format: ADME, organism-based; conditions: in vivo; procedure, shortened: as §6
Rattus norvegicus [27] = experiment: Distribution of radioactivity in rat brain region striatum 60 min after intravenous administration of iodine labeled compound in presence of reboxetine blocker in study 2; format: ADME, organism-based; conditions: in vivo, 1 h
Procedure, shortened: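 Male Sprague–Dawley rats (250–300 g), ketamine-anaesthetised, received [123I]ZIENT (10 μCi) in 0.2 mL 10% ethanol/0.9% NaCl via the tail vein. […] Rats were killed at 60 min with pentobarbital, brain regions dissected and gamma-counted. Values are % dose/g from decay-corrected, background-subtracted counts against the diluted injected dose.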

Rattus norvegicus [28] = experiment: Distribution of radioactivity in rat brain region prefrontal cortex 60 min after intravenous administration of iodine labeled compound in presence of RTI-113 blocker in study 1; format: ADME, organism-based; conditions: in vivo, 1 h; procedure, shortened: as §2
Rattus norvegicus [29] = experiment: Distribution of radioactivity in rat thyroid 120 min after intravenous administration of iodine labeled compound; format: ADME, organism-based, Thyroid gland; conditions: in vivo, 2 h; procedure, shortened: as §1
Rattus norvegicus [30] = experiment: Ratio of distribution of radioactivity in rat brain region pons and cerebellum 60 min after intravenous administration of iodine labeled compound in presence of RTI-113 blocker in study 1; format: ADME, organism-based; conditions: in vivo, 1 h
Rattus norvegicus [31] = experiment: Distribution of radioactivity in rat blood 30 min after intravenous administration of iodine labeled compound; format: ADME, organism-based; conditions: in vivo, 0.5 h; procedure, shortened: as §5
Rattus norvegicus [32] = experiment: Ratio of distribution of radioactivity in rat brain region striatum and cerebellum 60 min after intravenous administration of iodine labeled compound in presence of reboxetine blocker in study 2; format: ADME, organism-based; conditions: in vivo, 1 h

**Q.** What does the source list for `COC(=O)[C@@H]1C2CCC(C[C@@H]1c1ccc(/C=C\I)cc1)N2` (some centres not stated)?
**A.** Distribution (dose/g) (Rattus norvegicus [1]): 0.32%; Distribution (dose/g) (Rattus norvegicus [2]): 0.17%; Distribution (dose/g) (Rattus norvegicus [3]): 0.81%; Distribution (dose/g) (Rattus norvegicus [4]): 3.89%; Distribution (dose/g) (Rattus norvegicus [5]): 0.49%; Distribution (dose/g) (Rattus norvegicus [6]): 4.08%; Distribution (dose/g) (Rattus norvegicus [7]): 0.53%; Distribution (dose/g) (Rattus norvegicus [8]): 0.72%; Distribution (dose/g) (Rattus norvegicus [9]): 0.2%; Distribution (dose/g) (Rattus norvegicus [10]): 0.82%; Distribution (dose/g) (Rattus norvegicus [11]): 0.31%; Distribution (dose/g) (Rattus norvegicus [12]): 0.59%; Distribution (dose/g) (Rattus norvegicus [13]): 0.22%; Distribution (dose/g) (Rattus norvegicus [14]): 1.81%; Distribution (dose/g) (Rattus norvegicus [15]): 1.82%; Distribution (dose/g) (Rattus norvegicus [16]): 0.17%; Distribution (dose/g) (Rattus norvegicus [17]): 0.64%; Distribution (dose/g) (Rattus norvegicus [18]): 3.08%; Distribution (dose/g) (Rattus norvegicus [19]): 0.6%; Distribution (dose/g) (Rattus norvegicus [20]): 0.43%; Distribution (dose/g) (Rattus norvegicus [21]): 0.75%; Distribution (dose/g) (Rattus norvegicus [22]): 1.47%; Distribution (dose/g) (Rattus norvegicus [23]): 2.79%; Distribution (dose/g) (Rattus norvegicus [24]): 4%; Distribution (dose/g) (Rattus norvegicus [25]): 0.23%; Distribution (dose/g) (Rattus norvegicus [26]): 1.21%; Distribution (dose/g) (Rattus norvegicus [27]): 0.66%; Distribution (dose/g) (Rattus norvegicus [28]): 0.78%; Distribution (dose/g) (Rattus norvegicus [29]): 1.87%; Distribution (dose/g) (Rattus norvegicus [30]): 2.24%; Distribution (dose/g) (Rattus norvegicus [31]): 0.4%; Distribution (dose/g) (Rattus norvegicus [32]): 3.04%
